Measured values: ChEMBL document CHEMBL3085714 (J Med Chem, 2013)

Experiments:
[1] = target: T1, Mitogen-activated protein kinase 14 (Homo sapiens, UniProt Q16539); assay: Competitive inhibition of p38alpha MAP kinase (unknown origin) in presence of 100 uM ATP
[2] = Metabolic stability in human/rat liver microsomes at 1 mg/ml after 180 mins by LC/MS analysis; type: ADME, Microsome; conditions: read-out: Stability
How it was run: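 Rat and human liver microsomes were incubated with microsomal protein standardized to 1 mg/mL. Aliquots were withdrawn immediately after reaction start and at 10, 20, 40, 60, 120 and 180 min, then analysed by LC-MS.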

[3] = target: T1, Mitogen-activated protein kinase 14; assay: Inhibition of p38alpha MAP kinase in human whole blood assessed as inhibition of LPS-induced TNFalpha release by ELISA
[4] = target: T1, Mitogen-activated protein kinase 14; assay: Inhibition of p38alpha MAP kinase in human whole blood assessed as inhibition of LPS-induced TNFalpha release at 100 uM by ELISA
[5] = Cmax in C57BL/6 mouse at 10 mg/kg, po; type: ADME, organism-based; design: dose 10 mg/kg, route oral; conditions: in vivo
How it was run: (§1)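 Male Black 6 C57 mice were dosed orally at 10 mg/kg. Plasma was sampled for up to 72 h postdose. Parent drug was quantified by LC-MS/MS after derivatization with 4-pyridinylboronic acid (70 °C, 40 min). Parameters came from noncompartmental analysis of mean plasma concentration–time profiles.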

[6] = AUC (0 to t) in C57BL/6 mouse at 10 mg/kg, po; type: ADME, organism-based; design: dose 10 mg/kg, route oral; conditions: plasma; how it was run: as §1
Mus musculus [7] = assay: Half life in C57BL/6 mouse at 10 mg/kg, po; type: ADME, organism-based; design: dose 10 mg/kg, route oral; conditions: in vivo; how it was run: as §1
Mus musculus [8] = assay: Terminal elimination rate in C57BL/6 mouse at 10 mg/kg, po; type: ADME, organism-based; design: dose 10 mg/kg, route oral; conditions: in vivo
Mus musculus [9] = organism: Mus musculus; assay: Metabolic stability in C57BL/6 mouse assessed as M-605 metabolite level in blood after 72 hrs by LC-MS/MS analysis; type: ADME, organism-based
Mus musculus [10] = organism: Mus musculus; assay: Metabolic stability in C57BL/6 mouse assessed as M-603 metabolite level in blood after 72 hrs by LC-MS/MS analysis; type: ADME, organism-based
Mus musculus [11] = organism: Mus musculus; assay: Metabolic stability in C57BL/6 mouse assessed as M-734 metabolite level in blood after 72 hrs by LC-MS/MS analysis; type: ADME, organism-based
Mus musculus [12] = organism: Mus musculus; assay: Metabolic stability in C57BL/6 mouse assessed as M-732 metabolite level in blood after 72 hrs by LC-MS/MS analysis; type: ADME, organism-based
[13] = AUC (0 to infinity) in C57BL/6 mouse at 10 mg/kg, po; type: ADME, organism-based; design: time infinity, dose 10 mg/kg, route oral; conditions: plasma; how it was run: as §1
[14] = Tmax in C57BL/6 mouse at 10 mg/kg, po; type: ADME, organism-based; design: dose 10 mg/kg, route oral; conditions: in vivo
[15] = target: T1, Mitogen-activated protein kinase 14; assay: Competitive inhibition of p38alpha MAP kinase (unknown origin) at 10 uM in presence of 100 uM ATP
Liver microsome [16] = assay: Metabolic stability in female rat liver microsomes; type: ADME
How it was run: (§2)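 Pooled liver microsomes, male and female, from rat and human were incubated separately. Time–concentration profiles of metabolite formation were followed by LC-MS. Incubations were run in triplicate and reported as mean ± SEM.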

Liver microsome [17] = assay: Metabolic stability in male human liver microsomes; type: ADME; how it was run: as §2
Liver microsome [18] = assay: Metabolic stability in female human liver microsomes; type: ADME; how it was run: as §2
Liver microsome [19] = assay: Metabolic stability in male rat liver microsomes; type: ADME; how it was run: as §2

T1 sequence (Q16539 whole entry): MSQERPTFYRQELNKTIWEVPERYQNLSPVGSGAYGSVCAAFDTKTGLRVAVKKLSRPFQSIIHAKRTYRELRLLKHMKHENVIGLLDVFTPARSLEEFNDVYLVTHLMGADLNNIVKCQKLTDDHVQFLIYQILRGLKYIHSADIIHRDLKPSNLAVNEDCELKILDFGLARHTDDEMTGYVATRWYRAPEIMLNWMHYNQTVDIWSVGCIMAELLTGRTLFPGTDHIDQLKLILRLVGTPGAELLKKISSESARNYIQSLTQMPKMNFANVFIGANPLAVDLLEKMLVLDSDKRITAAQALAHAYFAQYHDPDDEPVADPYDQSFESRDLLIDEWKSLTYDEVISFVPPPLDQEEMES

| Compound | IC50 [1] [nM] | IC50 [3] [nM] | further results |
| --- | --- | --- | --- |
| O=C1c2ccc(Nc3ccc(F)cc3F)cc2CCc2ccc(OCCCO)cc21 | 13 | – | remaining at 3 h [2]: 90% |
| CC1(C)OC[C@H](COc2ccc3c(c2)C(=O)c2ccc(Nc4ccc(F)cc4F)cc2OC3)O1 | 48 | 1300 | – |
| COc1cccc2c1COc1cc(Nc3ccc(F)cc3N)ccc1C2=O | 87 | – | – |
| O=C1c2ccc(Nc3ccc(F)cc3F)cc2CCc2ccc(O)cc21 | 49 | 1250 | remaining at 3 h [2]: 70% |
| O=C1c2ccc(Nc3ccc(F)cc3F)cc2OCc2cccc(OC[C@H](O)CO)c21 | > 10000 | – | – |
| COc1ccc2c(c1)C(=O)c1ccc(Nc3ccc(F)cc3F)cc1OC2 | 115 | 4710 | – |
| COc1ccc2c(c1)COc1cc(Nc3ccc(F)cc3F)ccc1C2=O | 218 | – | – |
| O=C1c2cc(O)ccc2COc2cc(Nc3ccc(F)cc3F)ccc21 | 122 | 1850 | – |
| O=C1c2cc(OC[C@H](O)CO)ccc2COc2cc(Nc3ccc(F)cc3F)ccc21 | 14 | 233 | Cmax [5]: 627 ng/mL; AUC(0-t) [6]: 6590 ng·h/mL; t1/2 (Mus musculus [7]): 3.95 h; Kel (Mus musculus [8]): 0.0243 h⁻¹; Stability (Mus musculus [9]): Unstable; Stability (Mus musculus [10]): Unstable; Stability (Mus musculus [11]): Unstable; Stability (Mus musculus [12]): Unstable; AUC(0-inf) [13]: 6990 ng·h/mL; Tmax [14]: 1 h |
| O=C1c2ccc(Nc3ccc(F)cc3F)cc2OCc2c(OCCC3CCOCC3)cccc21 | 571 | – | – |
| Nc1ccc2c(c1)C(=O)c1ccc(Nc3ccc(F)cc3N)cc1OC2 | 151 | 1170 | – |
| O=C1c2cc(OCCO)ccc2COc2cc(Nc3ccc(F)cc3F)ccc21 | 20 | 588 | – |
| COc1ccc2c(c1)C(=O)c1ccc(Nc3ccc(F)cc3F)cc1CC2 | 44 | 1650 | remaining at 3 h [2]: 85% |
| Nc1cccc(Nc2ccc3c(c2)OCc2ccc(N)cc2C3=O)c1 | 651 | 2430 | – |
| O=C1c2ccc(Nc3ccc(F)cc3F)cc2CCc2ccc(OCCO)cc21 | 19 | 583 | remaining at 3 h [2]: 86% |
| CC1(C)OC[C@@H](CCOc2ccc3c(c2)COc2cc(Nc4ccc(F)cc4F)ccc2C3=O)O1 | 516 | – | – |
| O=C1c2ccc(Nc3ccc(F)cc3F)cc2OCc2cccc(OC[C@@H](O)CO)c21 | > 10000 | – | – |
| Nc1ccc2c(c1)C(=O)c1ccc(Nc3ccc(F)cc3)cc1OC2 | 103 | 5700 | – |
| CC1(C)OC[C@@H](COc2ccc3c(c2)COc2cc(Nc4ccc(F)cc4F)ccc2C3=O)O1 | 665 | 91200 | – |
| O=C1c2ccc(Nc3ccc(F)cc3F)cc2OCc2c(OC[C@@H](O)CO)cccc21 | 25 | 90400 | – |
| Nc1ccc2c(c1)C(=O)c1ccc(Oc3ccc(F)cc3F)cc1OC2 | 763 | – | – |
| COc1cccc2c1C(=O)c1ccc(Nc3ccc(F)cc3F)cc1OC2 | 280 | – | – |

| Compound | IC50 [1] [nM] | IC50 [3] [nM] | further results |
| --- | --- | --- | --- |
| O=C1c2ccccc2COc2cc(Nc3ccc(F)cc3F)ccc21 | – | 22000 | – |
| O=c1c2ccccc2ccc2cc(Nc3ccc(F)cc3F)ccc12 | 4200 | – | – |
| CC1(C)OC[C@@H](COc2ccc3c(c2)C(=O)c2ccc(Nc4ccc(F)cc4F)cc2OC3)O1 | 207 | 1440 | – |
| Cc1cc(F)c(NC(=O)c2ccsc2)cc1Nc1ccc2c(c1)OCc1ccc(OC[C@H]3COC(C)(C)O3)cc1C2=O | 1.8 | 287 | – |
| CC1(C)OC[C@@H](COc2cccc3c2COc2cc(Nc4ccc(F)cc4F)ccc2C3=O)O1 | 563 | – | inhibition [4]: 48.6% |
| COc1ccc2c(c1)COc1cc(Nc3ccccc3N)ccc1C2=O | 132 | 71800 | – |
| CCN(CC)CCOc1ccc2c(c1)C(=O)c1ccc(Nc3ccc(F)cc3F)cc1OC2 | 101 | 1060 | – |
| Nc1ccc2c(c1)C(=O)c1ccc(Nc3ccccc3N)cc1OC2 | 205 | 683 | – |
| O=C1c2cc(OCCC3CCCCC3)ccc2COc2cc(Nc3ccc(F)cc3F)ccc21 | – | 18600 | inhibition [15]: 41.3% |
| O=C1c2ccc(Nc3ccc(F)cc3F)cc2OCc2c(OC[C@H](O)CO)cccc21 | 42 | – | inhibition [4]: 48.5% |
| O=C1c2cc(OCCCO)ccc2COc2cc(Nc3ccc(F)cc3F)ccc21 | 8 | 631 | – |
| Nc1ccc2c(c1)C(=O)c1ccc(Nc3ccccc3F)cc1OC2 | 111 | 4540 | – |
| COc1cccc2c1COc1cc(Nc3ccccc3N)ccc1C2=O | 94 | – | – |
| O=C1c2ccc(Nc3ccc(F)cc3F)cc2CCc2ccc(OC[C@@H](O)CO)cc21 | – | – | remaining at 3 h [2]: 100% |
| Nc1ccc2c(c1)C(=O)c1ccc(Nc3ccc(F)cc3F)cc1OC2 | 43 | 1940 | – |
| COc1cccc2c1COc1cc(Nc3ccc(F)cc3F)ccc1C2=O | 63 | – | inhibition [4]: 44.7% |
| O=C1c2ccccc2CCc2cc(Nc3ccc(F)cc3F)ccc21 | 95 | 1910 | Stability (Liver microsome [16]): Unstable; Stability (Liver microsome [17]): Unstable; Stability (Liver microsome [18]): Unstable; remaining at 3 h [2]: 43%; Stability (Liver microsome [19]): Unstable |
| O=C1c2cc(OC[C@@H](O)CO)ccc2COc2cc(Nc3ccc(F)cc3F)ccc21 | 61 | 591 | – |
| Nc1ccc2c(c1)C(=O)c1ccc(Nc3cc(F)c(F)cc3F)cc1OC2 | 74 | 7810 | – |
| CC(=O)OCCOc1ccc2c(c1)C(=O)c1ccc(Nc3ccc(F)cc3F)cc1OC2 | 22 | – | – |
| CC1(C)OC[C@H](COc2cccc3c2COc2cc(Nc4ccc(F)cc4F)ccc2C3=O)O1 | 481 | – | inhibition [4]: 42.4% |

The next lines start with results.

| IC50 [1] [nM] | IC50 [3] [nM] | Compound | further results |
| --- | --- | --- | --- |
| 85 | – | Cc1ccccc1Nc1ccc2c(c1)OCc1cc(OCCN3CCOCC3)ccc1C2=O | inhibition [4]: 30.3% |
| 28 | 1100 | O=C1c2cc(NCCN3CCOCC3)ccc2COc2cc(Nc3ccc(F)cc3F)ccc21 | – |
| 557 | – | O=C1c2ccc(OCCC3CCOCC3)cc2COc2cc(Nc3ccc(F)cc3F)ccc21 | – |
| 33 | 71800 | O=C1c2ccc(OCCN3CCOCC3)cc2COc2cc(Nc3ccc(F)cc3F)ccc21 | – |
| 79 | 364 | O=C1c2cc(OCCC3CCOCC3)ccc2COc2cc(Nc3ccc(F)cc3F)ccc21 | – |
| 41 | 94800 | Nc1cc(F)ccc1Nc1ccc2c(c1)OCc1cc(OCCN3CCOCC3)ccc1C2=O | – |
| 17 | – | O=C(Nc1cc(Nc2ccc3c(c2)OCc2cc(OCCN4CCOCC4)ccc2C3=O)ccc1F)c1ccccc1 | inhibition [4]: 36% |
| 3 | 1560 | O=C(Nc1ccc(F)c(Nc2ccc3c(c2)OCc2ccc(OCCN4CCOCC4)cc2C3=O)c1)c1ccccc1 | – |
| 1.7 | 148 | Cc1cc(F)c(NC(=O)c2ccsc2)cc1Nc1ccc2c(c1)OCc1ccc(OCCN3CCOCC3)cc1C2=O | – |
| 160 | – | Cc1cc(F)ccc1Nc1ccc2c(c1)OCc1cc(OCCN3CCOCC3)ccc1C2=O | – |
| 27 | 28200 | O=C1c2ccc(OC[C@@H](O)CO)cc2COc2cc(Nc3ccc(F)cc3F)ccc21 | – |
| 21 | 429 | O=C1c2cc(OCCN3CCOCC3)ccc2COc2cc(Nc3ccc(F)cc3F)ccc21 | – |
| 34 | – | O=C1c2ccc(Nc3ccc(F)cc3F)cc2OCc2c(OCCN3CCOCC3)cccc21 | inhibition [4]: 32.2% |
| 25 | 51400 | O=C(Nc1cccc(Nc2ccc3c(c2)OCc2c(OCCN4CCOCC4)cccc2C3=O)c1)c1ccoc1 | – |
| 53 | 38100 | CN(C)CCOc1ccc2c(c1)COc1cc(Nc3ccc(F)cc3F)ccc1C2=O | – |
| 21 | 37900 | O=C1c2ccc(OCC[C@@H](O)CO)cc2COc2cc(Nc3ccc(F)cc3F)ccc21 | – |
| 819 | – | O=C1c2cc(NCCN3CCOCC3)ccc2COc2cc(Oc3ccc(F)cc3F)ccc21 | – |
| 72 | – | Nc1cc(F)ccc1Nc1ccc2c(c1)OCc1c(OCCN3CCOCC3)cccc1C2=O | inhibition [4]: 38.8% |
| 146 | 684 | Nc1cccc(Nc2ccc3c(c2)OCc2ccc(OCCN4CCOCC4)cc2C3=O)c1 | – |
| 107 | 490 | Nc1ccccc1Nc1ccc2c(c1)OCc1ccc(OCCN3CCOCC3)cc1C2=O | – |
| 10 | – | O=C(Nc1ccc(F)c(Nc2ccc3c(c2)OCc2c(OCCN4CCOCC4)cccc2C3=O)c1)c1ccccc1 | inhibition [4]: 39% |
| 147 | 58700 | Nc1ccccc1Nc1ccc2c(c1)OCc1cc(OCCN3CCOCC3)ccc1C2=O | – |
